Measured values as given in ChEMBL document CHEMBL1153899, “Discovery of benzothiazole derivatives as efficacious and enterocyte-specific MTP inhibitors” (Bioorg Med Chem Lett, 2009).
Active and inactive are the calls of the source. The calls are words filed in the database; no cut-off is given here.

Key:
[1] = AUC (0 to infinity) in Sprague-Dawley rat liver at 10 mg/kg, po; format: ADME, organism-based; parameters: time infinity, dose 10 mg/kg, route oral
Outline: (§1)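 Dose-proportionality PK in Sprague–Dawley rats (n = 3) given single oral doses of 3, 10, 30 or 100 mg/kg. Liver and plasma were sampled at 0.5, 1, 2, 4 and 8 h and assayed for drug concentration to derive Cmax, AUC(0–∞) and T1/2.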

[2] = Half life in Sprague-Dawley rat liver at 30 mg/kg, po; format: ADME, organism-based; parameters: dose 30 mg/kg, route oral; outline: as §1
Mus musculus [3] = test: Increase in peptide YY level in 3-day high fat diet fed C57BL/6 mouse at 3 mg/kg, po daily for 3 days; format: functional, organism-based; parameters: dose 3 mg/kg
Outline: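 C57BL/6 male mice (n = 9) on high-fat diet were dosed po once daily for 3 days with vehicle (5% PEG400, 0.25% Tween 80, 94.25% H2O) or test article, then given a final morning dose. Blood was taken at 30 min, 2 h and 6 h, and PYY was measured by EIA kit. Statistics by Student's t test.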

[4] = Cmax in Sprague-Dawley rat liver at 3 mg/kg, po; format: ADME, organism-based; parameters: dose 3 mg/kg, route oral; outline: as §1
[5] = Cmax in Sprague-Dawley rat plasma at 3 mg/kg, po; format: ADME, organism-based; parameters: dose 3 mg/kg, route oral; outline: as §1
[6] = Cmax in Sprague-Dawley rat plasma at 10 mg/kg, po; format: ADME, organism-based; parameters: dose 10 mg/kg, route oral; outline: as §1
Mus musculus [7] = test: Decrease in plasma triglyceride level in […] C57BL/6 mouse at 10 mg/kg, po daily for 3 days measured after 6 hrs; format: functional; parameters: scale not given: the % may be the effect or the level left
Mus musculus [8] = test: Increase in body weight in 28-day diet-induced obesity C57BL/6 mouse model at 1 mg/kg, po daily for 4 weeks; format: functional
Outline: (§2)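 C57BL/6 male mice were fed high-fat diet for 4 weeks beforehand to about 40 g and kept on it throughout. Groups of n = 10 were dosed po once daily for 4 weeks at 1 or 3 mg/kg, or vehicle (5% PEG400, 0.25% Tween 80, 94.25% H2O). Food was weighed and replaced with pre-weighed food 3 times weekly. Fed plasma glucose was taken at 2 weeks and insulin at 4 weeks.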

Mus musculus [9] = test: Decrease in total food intake in 28-day diet-induced obesity C57BL/6 mouse model at 1 mg/kg, po daily for 4 weeks measured on day 21; format: functional; parameters: scale not given: the % may be the effect or the level left; outline: as §2
[10] = AUC (0 to infinity) in Sprague-Dawley rat liver at 30 mg/kg, po; format: ADME, organism-based; parameters: dose 30 mg/kg, route oral, time infinity; outline: as §1
[11] = Half life in Sprague-Dawley rat plasma at 100 mg/kg, po; format: ADME, organism-based; parameters: dose 100 mg/kg, route oral; outline: as §1
Mus musculus [12] = test: Increase in peptide YY level in 3-day high fat diet fed C57BL/6 mouse at 10 mg/kg, po daily for 3 days; format: functional, organism-based; parameters: dose 10 mg/kg
Mus musculus [13] = test: Decrease in body weight in […] at 3 mg/kg, po daily for 3 days; format: functional, C57BL/6; parameters: scale not given: the % may be the effect or the level left
[14] = Clearance in Sprague-Dawley rat at 1 mg/kg, iv; format: ADME, organism-based; parameters: dose 1 mg/kg, route intravenous; settings: in vivo
[15] = Cmax in Sprague-Dawley rat at 1 mg/kg, iv; format: ADME, organism-based; parameters: dose 1 mg/kg, route intravenous; settings: in vivo
[16] = AUC (0 to infinity) in Sprague-Dawley rat plasma at 100 mg/kg, po; format: ADME, organism-based; parameters: time infinity, dose 100 mg/kg, route oral; outline: as §1
[17] = AUC (0 to infinity) in Sprague-Dawley rat liver at 100 mg/kg, po; format: ADME, organism-based; parameters: time infinity, dose 100 mg/kg, route oral; outline: as §1
[18] = Half life in Sprague-Dawley rat plasma at 30 mg/kg, po; format: ADME, organism-based; parameters: dose 30 mg/kg, route oral; outline: as §1
Mus musculus [19] = test: Decrease in total cholesterol level in 28-day diet-induced obesity C57BL/6 mouse model at 1 to 3 mg/kg, po daily for 4 weeks; format: functional, organism-based
Mus musculus [20] = test: Toxicity in 28-day diet-induced obesity C57BL/6 mouse model assessed as liver aspartate aminotransferase level at 1 to 3 mg/kg, po daily for 4 weeks; format: organism-based; parameters: dose 1-3 mg/kg, route oral; settings: in vivo, 672 h
Outline: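 C57BL/6 male mice kept on high fat diet 4 weeks before study (body weight about 40 g) and throughout; n = 10, dosed orally once daily for 4 weeks at 1 or 3 mg/kg, vehicle 5% PEG400, 0.25% Tween 80, 94.25% H2O; liver weight and ALT, AST, alkaline phosphatase assessed after 4 weeks.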

Mus musculus [21] = test: Decrease in insulin level in 28-day diet-induced obesity C57BL/6 mouse model at 3 mg/kg, po daily for 4 weeks; format: functional, organism-based; parameters: dose 3 mg/kg; outline: as §2
Mus musculus [22] = test: Decrease in body weight in 28-day diet-induced obesity C57BL/6 mouse model at 3 mg/kg, po daily for 4 weeks; format: functional; parameters: scale not given: the % may be the effect or the level left; outline: as §2
[23] = AUC (0 to infinity) in Sprague-Dawley rat plasma at 30 mg/kg, po; format: ADME, organism-based; parameters: time infinity, dose 30 mg/kg, route oral; outline: as §1
[24] = Cmax in Sprague-Dawley rat liver at 30 mg/kg, po; format: ADME, organism-based; parameters: dose 30 mg/kg, route oral; outline: as §1
[25] = Half life in Sprague-Dawley rat plasma at 10 mg/kg, po; format: ADME, organism-based; parameters: dose 10 mg/kg, route oral; outline: as §1
Mus musculus [26] = test: Decrease in plasma glucose level in 28-day diet-induced obesity C57BL/6 mouse model at 1 to 3 mg/kg, po daily for 4 weeks; format: functional, organism-based; outline: as §2
[27] = Volume of distribution in Sprague-Dawley rat at 1 mg/kg, iv; format: ADME, organism-based; parameters: dose 1 mg/kg, route intravenous; settings: in vivo
Outline: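 Rats given IV bolus at 1 mg/kg; clearance, half-life and volume of distribution derived from plasma drug concentrations.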

[28] = AUC (0 to infinity) in Sprague-Dawley rat liver at 3 mg/kg, po; format: ADME, organism-based; parameters: time infinity, dose 3 mg/kg, route oral; outline: as §1
Mus musculus [29] = test: Decrease in body weight in […] at 10 mg/kg, po daily for 3 days; format: functional, C57BL/6; parameters: scale not given: the % may be the effect or the level left

SMILES: CC(C)c1ccc(-c2ccccc2C(=O)Nc2ccc3nc(C(=O)N[C@H](C(=O)N(C)Cc4ccc(F)cc4)c4ccccc4)sc3c2)cc1
- AUC(0-inf) [1]: 2.64 µg·h/mL
- half-life [2]: 23.7 h
- Activity (Mus musculus [3]): Active
- Cmax [4]: 57 µg/kg
- Cmax [5]: 0.035 µg/mL
- Cmax [6]: 0.058 µg/mL
- Activity (Mus musculus [7]): 45%
- Activity (Mus musculus [8]): 1%
- Activity (Mus musculus [9]): 9%
- AUC(0-inf) [10]: 3.03 µg·h/mL
- half-life [11]: 5.44 h
- Activity (Mus musculus [12]): Active
- Activity (Mus musculus [13]): 3%
- clearance [14]: 1.03 L/h/kg
- Cmax [15]: 5.98 µg/mL
- AUC(0-inf) [16]: 0.598 µg·h/mL
- AUC(0-inf) [17]: 1.78 µg·h/mL
- half-life [18]: 10.4 h
- Activity (Mus musculus [19]): Active
- Activity (Mus musculus [20]): Non-toxic
- Activity (Mus musculus [21]): Active
- Activity (Mus musculus [22]): 3%
- AUC(0-inf) [23]: 0.51 µg·h/mL
- Cmax [24]: 73.1 µg/kg
- half-life [25]: 7.91 h
- Activity (Mus musculus [26]): Active
- Vd [27]: 2.99 L/kg
- AUC(0-inf) [28]: 1.22 µg·h/mL
- Activity (Mus musculus [29]): 4%
